In brackets after ≈: the same amount, converted by molar mass. Activity calls are given as the source filed them. The calls are words filed in the database; no cut-off is given here.
Assays:
Candida albicans [1] = test: Antimicrobial activity against Candida albicans SC5314 after 24 hrs by microbroth dilution method; assay type: functional; settings: SC5314, 24 h, read-out: MIC100
Summary of the method: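 CLSI broth microdilution in RPMI 1640 (L-glutamine, no glucose or NaHCO3) buffered to pH 7.0 with 0.165 M MOPS. Two-fold serial dilutions inoculated with 2.5 × 10^3 yeast/mL and incubated at 35 °C for 24 h, using three plates. MIC read visually as the lowest concentration giving optically clear wells versus the drug-free control.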

Staphylococcus aureus [2] = test: Antimicrobial activity against Staphylococcus aureus A170 after 24 hrs by microbroth dilution method; assay type: functional; settings: A170, 24 h, read-out: MIC100
Summary of the method: (§1)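 Two-fold serial dilutions, six replicates each, inoculated with about 5 × 10^5 CFU/mL in cation-adjusted Mueller-Hinton broth 2. Incubated at 37 °C, 160 rpm, 24 h. OD600 taken at 0 and 24 h; T0 subtracted; % inhibition calculated relative to the bacteria-plus-broth control. MIC is the lowest concentration giving 100% inhibition.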

Salmonella typhimurium = test: Antimicrobial activity against Salmonella typhimurium after 24 hrs by microbroth dilution method; assay type: functional, Salmonella enterica subsp. enterica serovar Typhimurium; settings: Salmonella enterica, read-out: MIC100; summary of the method: as §1
Candida albicans [3] = test: Induction of degradation of Candida albicans SC5314 biofilm at 20 ug/ml after 24 hrs by XTT assay relative to vehicle-treated control; assay type: functional, organism-based; settings: in the assay text read “after 8 hrs” for “after 24 hrs”
Pseudomonas aeruginosa = test: Antimicrobial activity against Pseudomonas aeruginosa ATCC 27853 after 24 hrs by microbroth dilution method; assay type: functional; settings: ATCC 27853, 24 h, read-out: MIC100; summary of the method: as §1
Listeria monocytogenes = test: Antimicrobial activity against Listeria monocytogenes after 24 hrs by microbroth dilution method; assay type: functional; settings: read-out: MIC100; summary of the method: as §1
Staphylococcus aureus [4] = test: Induction of degradation of Staphylococcus aureus A170 biofilm at 30 ug/ml after 24 hrs by crystal violet staining method relative to control; assay type: functional; settings: in the assay text read “after 8 hrs” for “after 24 hrs”
Candida albicans [5] = test: Antibiofilm activity against Candida albicans SC5314 at 8 to 60 ug/ml after 24 hrs by crystal violet staining method relative to control; assay type: functional, organism-based
Staphylococcus aureus [6] = test: Induction of degradation of Staphylococcus aureus A170 biofilm at 50 ug/ml assessed as concentration required for complete degradation after 24 hrs by crystal violet staining method relative to control; assay type: functional; settings: in the assay text read “after 8 hrs” for “after 24 hrs”
Staphylococcus aureus [7] = test: Antibiofilm activity against Staphylococcus aureus A170 at 25 ug/ml after 24 hrs by crystal violet staining method relative to control; assay type: functional, organism-based
Staphylococcus aureus [8] = test: Antibiofilm activity against Staphylococcus aureus A170 at 30 ug/ml after 24 hrs by crystal violet staining method relative to control; assay type: functional, organism-based
Candida albicans [9] = test: Antimicrobial activity against Candida albicans SC5314 assessed as inhibition of hyphae formation after 24 hrs by inverted microscopy; assay type: functional, organism-based
Summary of the method: (§2)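 Stationary yeast cells at 6 × 10^6 cells/mL in pre-warmed hypha-inducing RPMI 1640 (2.5% fetal calf serum, 20 mM HEPES, 2 mM L-glutamine, 16 mM NaHCO3, pH 7.0). Compound at 1–50 […]. After 24 h at 37 °C, wells examined by inverted microscope for morphology and hyphae formation.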

Candida albicans [10] = test: Antimicrobial activity against Candida albicans SC5314 assessed as inhibition of germination at 10 ug/ml after 24 hrs by inverted microscopy; assay type: functional, organism-based; summary of the method: as §2

| MIC (Candida albicans [1]) [µg/mL] | MIC (Staphylococcus aureus [2]) [µg/mL] | MIC (Salmonella typhimurium) [µg/mL] | MIC (Pseudomonas aeruginosa) [µg/mL] | MIC (Listeria monocytogenes) [µg/mL] | Compound | Activity (Candida albicans [3]) | Activity (Staphylococcus aureus [4]) [%] | Activity (Candida albicans [5]) | Activity (Staphylococcus aureus [6]) [µg/mL] | Activity (Staphylococcus aureus [7]) | Activity (Staphylococcus aureus [8]) | inhibition (Candida albicans [9]) | inhibition (Candida albicans [10]) |
| --- | --- | --- | --- | --- | --- | --- | --- | --- | --- | --- | --- | --- | --- |
| 30 (≈ 124 µM) | 30 (≈ 124 µM) | > 60 | > 60 | 50 (≈ 206 µM) | CCc1cc(/N=N/c2ccc(O)cc2)ccc1O | Active | >60 | Active | 50 | Active |  |  |  |
| 17 (≈ 70.2 µM) | 20 (≈ 82.5 µM) | > 60 | > 60 | 25 (≈ 103 µM) | Cc1cc(/N=N/c2ccc(O)cc2)cc(C)c1O | Active | 40 | Active | 50 |  | Active |  |  |
| > 128 | 100 (≈ 438 µM) | > 400 | > 400 |  | Oc1ccc(/C=C/c2cc(O)cc(O)c2)cc1 [RESVERATROL] |  |  |  |  |  |  |  |  |
| 20 (≈ 78.7 µM) | 20 (≈ 78.7 µM) | > 60 | > 60 | 25 (≈ 98.3 µM) | C=CCc1cc(/N=N/c2ccc(O)cc2)ccc1O | Active | >60 | Active | 50 | Active |  |  |  |
| 15 (≈ 55.9 µM) | 25 (≈ 93.2 µM) | > 60 | > 60 | > 60 | C=CCc1cc(/N=N/c2ccc(O)cc2)cc(C)c1O | Active | >60 | Active | 50 | Active |  |  |  |
| 20 (≈ 78 µM) | 20 (≈ 78 µM) | > 60 | > 60 | 25 (≈ 97.5 µM) | CCCc1cc(/N=N/c2ccc(O)cc2)ccc1O | Active | >60 | Active | 50 | Active |  | Dose-dependent effect | Active |

Reference: ChEMBL document CHEMBL3108699, “Small azobenzene derivatives active against bacteria and fungi” (2013)
